# Assay results from ChEMBL document CHEMBL5500411, “Discovery of Dual MER/AXL Kinase Inhibitors as Bifunctional Small Molecules for Inhibiting Tumor Growth and Enhancing Tumor Immune Microenvironment” (J Med Chem, 2024).
# Legend:
# [1] = target: T1, Tyrosine-protein kinase Mer (Homo sapiens) (UniProt Q12866); experiment: Inhibition of MER (unknown origin) at 1 uM preincubated for 15 mins followed by substrate and ATP addition and measured after 3 hrs by ADP-Glo kinase assay relative to control; conditions: time 195.0 min
# T1 sequence (whole entry): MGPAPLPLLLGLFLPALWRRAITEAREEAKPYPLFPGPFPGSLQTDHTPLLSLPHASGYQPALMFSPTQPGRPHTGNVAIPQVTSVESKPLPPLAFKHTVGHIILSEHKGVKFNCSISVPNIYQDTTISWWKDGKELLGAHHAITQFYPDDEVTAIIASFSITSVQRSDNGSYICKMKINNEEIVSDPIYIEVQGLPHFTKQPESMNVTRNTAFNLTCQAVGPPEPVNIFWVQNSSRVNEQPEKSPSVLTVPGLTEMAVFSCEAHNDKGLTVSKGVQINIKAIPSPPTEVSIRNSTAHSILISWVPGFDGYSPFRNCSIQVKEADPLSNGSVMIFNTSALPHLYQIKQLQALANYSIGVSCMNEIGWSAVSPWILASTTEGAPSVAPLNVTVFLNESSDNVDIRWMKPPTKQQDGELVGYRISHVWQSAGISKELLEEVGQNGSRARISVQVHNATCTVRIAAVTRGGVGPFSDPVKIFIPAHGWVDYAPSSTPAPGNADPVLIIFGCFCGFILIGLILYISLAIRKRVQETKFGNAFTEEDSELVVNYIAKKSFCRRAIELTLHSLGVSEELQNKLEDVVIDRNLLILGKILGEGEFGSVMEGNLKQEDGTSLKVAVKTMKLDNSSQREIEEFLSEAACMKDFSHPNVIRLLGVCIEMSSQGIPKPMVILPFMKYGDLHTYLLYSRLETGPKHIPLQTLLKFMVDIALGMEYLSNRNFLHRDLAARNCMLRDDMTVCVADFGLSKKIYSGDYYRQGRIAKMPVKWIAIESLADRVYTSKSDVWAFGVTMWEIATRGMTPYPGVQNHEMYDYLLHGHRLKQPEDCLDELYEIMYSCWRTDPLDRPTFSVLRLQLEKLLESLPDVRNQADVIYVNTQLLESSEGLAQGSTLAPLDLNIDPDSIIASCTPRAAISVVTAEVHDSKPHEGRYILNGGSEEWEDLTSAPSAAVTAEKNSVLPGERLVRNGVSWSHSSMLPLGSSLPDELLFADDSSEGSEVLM
# [2] = target: Tyrosine-protein kinase receptor UFO (Homo sapiens) (UniProt P30530); experiment: Inhibition of AXL (unknown origin) at 1 uM preincubated for 15 mins followed by substrate and ATP addition and measured after 3 hrs by ADP-Glo kinase assay relative to control; conditions: time 195.0 min
# [3] = target: Epidermal growth factor receptor (Homo sapiens) (UniProt P00533); experiment: Inhibition of wildtype EGFR (unknown origin) at 1 uM by kinase Glo assay relative to control
# Outline: (§1)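 In-house Kinase-Glo luminescence assay on wild-type and T790M/L858R EGFR. Values are the mean of at least two independent experiments.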
# [4] = tested on: Epidermal growth factor receptor (Homo sapiens), P00533 [L858R,T790M]; experiment: Inhibition of EGFR T790M/L858R double mutant (unknown origin) at 1 uM by kinase Glo assay relative to control; outline: as §1
# [5] = target: T2, Tyrosine-protein kinase Mer (Homo sapiens, UniProt Q12866); experiment: Inhibition of MER (unknown origin) by KINOMEScan assay
# T2 sequence (Q12866 whole entry): T1 sequence (whole entry)
# [6] = Dose normalized AUC (0 to infinity) in male ICR mouse at 2 mg/kg, iv measured after 24 hrs by LC-MS/MS analysis; type: ADME, organism-based; conditions: in vivo
# Outline: (§2)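 Male ICR mice (25–35 g) given one iv or oral dose of 2, 3 or 10 mg/kg. Vehicles were PEG400/DMA (80/20) for both routes, or DMSO/CrEL/D5W (5/5/90) iv and 1% CMC + 0.5% Tween80 oral. Plasma was taken by cardiac puncture at 0–24 h, three mice per time point. Parent drug was measured by LC-MS/MS and analysed noncompartmentally. DNAUC = AUC(0–inf)/dose.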
# [7] = Dose normalized AUC (0 to infinity) in male ICR mouse at 10 mg/kg, po measured after 24 hrs by LC-MS/MS analysis; type: ADME, organism-based; conditions: in vivo; outline: as §2
# [8] = Dose normalized AUC (0 to infinity) in male ICR mouse at 3 mg/kg, iv measured after 24 hrs by LC-MS/MS analysis; type: ADME, organism-based; conditions: in vivo; outline: as §2
# [9] = Dose normalized AUC (0 to infinity) in male ICR mouse at 3 mg/kg, po measured after 24 hrs by LC-MS/MS analysis; type: ADME, organism-based; conditions: in vivo; outline: as §2
# [10] = Toxicity in immunocompetent female C57BL/6 mouse implanted with mouse MC-38 cells assessed as body weight loss at 25 to 50 mg/kg, po administered twice a day with five days on and two days off for 3 weeks; type: organism-based; conditions: in vivo, 504 h, dose 25-50 mg/kg
# Outline: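 Female C57BL/6 mice aged 6–7 weeks bearing subcutaneous MC38 (10⁵ cells) tumors, treated from 50–60 mm³. Dosing was 25 or 50 mg/kg oral BID on a five-on/two-off schedule for 3 weeks. Body weight was recorded weekly. n = 8 per group.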
# [11] = Toxicity in immunocompetent female C57BL/6 mouse implanted with mouse MC-38 cells assessed as body weight loss at 50 mg/kg, po administered twice a day with five days on and two days off for 3 weeks; type: organism-based; conditions: in vivo, 504 h
# Outline: (§3)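 Syngeneic models in female C57BL/6 mice aged 6–7 weeks: MC38 (10⁵ cells) or Hepa1–6 (10⁶ cells) injected subcutaneously into the left flank. Oral dosing on a five-on/two-off schedule: MC38 at 50 mg/kg QD or BID for 3 weeks, Hepa1–6 at 30 mg/kg QD. Body weight was recorded weekly. n = 8–9 per group.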
# [12] = Toxicity in immunocompetent female C57BL/6 mouse implanted with mouse MC-38 cells assessed as body weight loss at 50 mg/kg, po administered once a day with five days on and two days off for 3 weeks; type: organism-based; conditions: in vivo, 504 h; outline: as §3
# MDA-MB-231 [13] = experiment: Antitumor activity against MER/AXL overexpressing human MDA-MB-231 cells xenografted in immunodeficient NOD/SCID mouse model assessed as tumor growth inhibition at 25 mg/kg, po administered twice a day with five days on and two days off for 4 weeks relative to control; type: functional; conditions: MDA-MB-231, 672 h, read-out: TGI
# Outline: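 Female NOD/SCID mice (6–7 weeks old) were given 5 million Mycoplasma-free MDA-MB-231 cells in 1:1 matrigel/medium, implanted subcutaneously. After randomization at about 150 mm³ average tumor volume, mice got oral drug or vehicle, BID, FOTO, for 4 weeks, n = 8 per group. Caliper volumes (L×W×W/2) were measured weekly. %TGI = [1 − ΔT/ΔC]×100, with Δ taken from day 0.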
# MDA-MB-231 [14] = experiment: Antitumor activity against MER/AXL overexpressing human MDA-MB-231 cells xenografted in immunodeficient NOD/SCID mouse model assessed as tumor growth inhibition at 25 mg/kg, po administered twice a day with five days on and two days off for 4 weeks in presence of bemcentinib relative to control; type: functional; conditions: MDA-MB-231, 672 h, read-out: TGI
# Outline: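 MDA-MB-231 cells (5 million, 1:1 matrigel/medium) implanted in 6–7-week-old female NOD/SCID mice. Dosing began at about 150 mm³ mean tumor volume: 25 mg/kg oral BID on a five-on/two-off schedule for 4 weeks, given alone or in combination.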
# [15] = Volume of distribution at steady state in male ICR mouse at 2 mg/kg, iv measured after 24 hrs by LC-MS/MS analysis; type: ADME, organism-based; conditions: in vivo; outline: as §2
# [16] = Toxicity in BALB/c mouse implanted with mouse 4T1 cells assessed as body weight loss at 50 mg/kg, po administered once a day with five days on and two days off; type: organism-based; conditions: in vivo
# Outline: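 Female Balb/c mice aged 6–7 weeks implanted with 4T1 cells (1 million in matrigel/medium) in the fourth left mammary fat pad. Treatment started near 50–60 mm³: 50 mg/kg oral QD on a five-on/two-off schedule. Body weight was measured weekly. n = 8–9 per group.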
# [17] = Toxicity in immunodeficient NOD/SCID mouse xenografted with MER/AXL overexpressing human MDA-MB-231 cells assessed as body weight loss at 50 mg/kg, po administered once a day with five days on and two days off; type: organism-based; conditions: in vivo
# [18] = Toxicity in immunocompetent female C57BL/6 mouse implanted with mouse MC-38 cells assessed as body weight loss at 50 mg/kg, po administered once a day with five days on and two days off; type: organism-based; conditions: in vivo; outline: as §3
# [19] = Toxicity in immunocompetent female C57BL/6 mouse implanted with mouse Hepa1-6 cells assessed as body weight loss at 30 mg/kg, po administered once a day with five days on and two days off; type: organism-based; conditions: in vivo; outline: as §3
# [20] = Toxicity in ICR mouse at 10 to 100 mg/kg administered for 14 days; type: organism-based; conditions: in vivo, 336 h, dose 10-100 mg/kg, time 14 day
# [21] = Toxicity in ICR mouse assessed as decrease in creatinine level at 30 to 100 mg/kg administered for 14 days; type: organism-based; conditions: in vivo, 336 h, dose 30-100 mg/kg, time 14 day
# [22] = Toxicity in ICR mouse assessed as decrease in creatinine level at 100 mg/kg administered for 14 days; type: organism-based; conditions: in vivo, 336 h, time 14 day
# MDA-MB-231 [23] = experiment: Antitumor activity against MER/AXL overexpressing human MDA-MB-231 cells xenografted in immunodeficient NOD/SCID mouse model assessed as tumor growth inhibition at 25 mg/kg, po administered twice a day with five days on and two days off for 4 weeks in presence of (1r,4r)-4-(2-(butylamino)-5-(4-((4-methylpiperazin-1-yl)methyl)phenyl)-7H-pyrrolo[2,3-d]pyrimidin-7-yl)cyclohexan-1-ol relative to …; type: functional; conditions: MDA-MB-231, 672 h, read-out: TGI
# Sequence of Epidermal growth factor receptor (Homo sapiens), P00533 [L858R,T790M] (P00533 whole entry T790M/L858R, looked up): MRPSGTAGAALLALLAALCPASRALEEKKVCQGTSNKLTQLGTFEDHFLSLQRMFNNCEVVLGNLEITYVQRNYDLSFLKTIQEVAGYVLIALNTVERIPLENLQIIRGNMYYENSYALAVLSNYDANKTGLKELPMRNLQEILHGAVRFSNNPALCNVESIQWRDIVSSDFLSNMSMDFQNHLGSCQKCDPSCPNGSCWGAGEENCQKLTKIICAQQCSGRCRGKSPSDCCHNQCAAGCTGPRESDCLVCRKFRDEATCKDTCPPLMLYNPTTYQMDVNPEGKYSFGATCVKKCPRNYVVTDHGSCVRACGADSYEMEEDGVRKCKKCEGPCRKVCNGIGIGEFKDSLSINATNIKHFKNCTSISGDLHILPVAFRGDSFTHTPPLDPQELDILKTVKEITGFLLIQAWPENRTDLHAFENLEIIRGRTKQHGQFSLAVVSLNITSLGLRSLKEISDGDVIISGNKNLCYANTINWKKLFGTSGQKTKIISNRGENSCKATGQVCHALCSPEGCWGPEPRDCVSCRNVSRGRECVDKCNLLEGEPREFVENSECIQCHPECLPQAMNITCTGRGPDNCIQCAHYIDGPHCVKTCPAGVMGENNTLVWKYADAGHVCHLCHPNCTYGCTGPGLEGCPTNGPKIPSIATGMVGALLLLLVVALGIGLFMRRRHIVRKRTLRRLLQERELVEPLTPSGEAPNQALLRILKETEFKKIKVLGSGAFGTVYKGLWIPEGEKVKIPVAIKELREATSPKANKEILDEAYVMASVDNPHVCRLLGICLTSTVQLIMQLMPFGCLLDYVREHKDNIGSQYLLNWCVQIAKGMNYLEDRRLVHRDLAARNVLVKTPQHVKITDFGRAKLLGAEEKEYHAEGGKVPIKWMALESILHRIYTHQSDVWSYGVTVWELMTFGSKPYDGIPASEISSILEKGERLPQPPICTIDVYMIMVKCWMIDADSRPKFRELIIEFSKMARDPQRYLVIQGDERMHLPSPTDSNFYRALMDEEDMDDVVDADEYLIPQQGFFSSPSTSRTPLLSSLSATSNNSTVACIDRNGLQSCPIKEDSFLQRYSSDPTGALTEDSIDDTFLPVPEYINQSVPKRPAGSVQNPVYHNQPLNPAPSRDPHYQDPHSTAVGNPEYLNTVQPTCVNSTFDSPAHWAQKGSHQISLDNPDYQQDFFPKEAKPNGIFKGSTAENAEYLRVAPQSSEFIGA
# Sequence of Tyrosine-protein kinase receptor UFO (Homo sapiens) (P30530 whole entry): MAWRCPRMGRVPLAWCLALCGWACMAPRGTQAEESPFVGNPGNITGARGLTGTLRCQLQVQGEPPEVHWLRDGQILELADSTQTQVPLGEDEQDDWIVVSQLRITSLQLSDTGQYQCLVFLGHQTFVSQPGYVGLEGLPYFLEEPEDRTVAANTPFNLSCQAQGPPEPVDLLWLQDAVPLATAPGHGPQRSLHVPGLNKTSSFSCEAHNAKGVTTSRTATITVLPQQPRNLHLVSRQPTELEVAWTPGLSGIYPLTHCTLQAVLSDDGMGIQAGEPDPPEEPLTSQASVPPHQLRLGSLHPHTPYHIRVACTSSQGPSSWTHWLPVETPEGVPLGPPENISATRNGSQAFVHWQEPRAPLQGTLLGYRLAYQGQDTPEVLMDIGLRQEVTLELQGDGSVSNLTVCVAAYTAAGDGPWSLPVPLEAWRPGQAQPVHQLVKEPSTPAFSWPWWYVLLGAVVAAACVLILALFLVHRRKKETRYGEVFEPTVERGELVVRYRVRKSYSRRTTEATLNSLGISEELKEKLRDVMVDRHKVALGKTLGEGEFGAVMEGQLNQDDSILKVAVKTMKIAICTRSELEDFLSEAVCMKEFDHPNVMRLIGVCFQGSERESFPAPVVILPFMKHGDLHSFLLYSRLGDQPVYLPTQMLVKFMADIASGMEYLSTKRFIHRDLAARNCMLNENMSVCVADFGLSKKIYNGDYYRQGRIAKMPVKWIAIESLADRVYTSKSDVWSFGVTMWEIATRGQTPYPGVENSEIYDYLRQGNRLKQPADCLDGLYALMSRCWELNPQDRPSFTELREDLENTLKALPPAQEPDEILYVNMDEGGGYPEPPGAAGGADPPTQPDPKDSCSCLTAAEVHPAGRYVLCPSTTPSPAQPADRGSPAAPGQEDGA
# Sequence of Epidermal growth factor receptor (Homo sapiens) (P00533 whole entry): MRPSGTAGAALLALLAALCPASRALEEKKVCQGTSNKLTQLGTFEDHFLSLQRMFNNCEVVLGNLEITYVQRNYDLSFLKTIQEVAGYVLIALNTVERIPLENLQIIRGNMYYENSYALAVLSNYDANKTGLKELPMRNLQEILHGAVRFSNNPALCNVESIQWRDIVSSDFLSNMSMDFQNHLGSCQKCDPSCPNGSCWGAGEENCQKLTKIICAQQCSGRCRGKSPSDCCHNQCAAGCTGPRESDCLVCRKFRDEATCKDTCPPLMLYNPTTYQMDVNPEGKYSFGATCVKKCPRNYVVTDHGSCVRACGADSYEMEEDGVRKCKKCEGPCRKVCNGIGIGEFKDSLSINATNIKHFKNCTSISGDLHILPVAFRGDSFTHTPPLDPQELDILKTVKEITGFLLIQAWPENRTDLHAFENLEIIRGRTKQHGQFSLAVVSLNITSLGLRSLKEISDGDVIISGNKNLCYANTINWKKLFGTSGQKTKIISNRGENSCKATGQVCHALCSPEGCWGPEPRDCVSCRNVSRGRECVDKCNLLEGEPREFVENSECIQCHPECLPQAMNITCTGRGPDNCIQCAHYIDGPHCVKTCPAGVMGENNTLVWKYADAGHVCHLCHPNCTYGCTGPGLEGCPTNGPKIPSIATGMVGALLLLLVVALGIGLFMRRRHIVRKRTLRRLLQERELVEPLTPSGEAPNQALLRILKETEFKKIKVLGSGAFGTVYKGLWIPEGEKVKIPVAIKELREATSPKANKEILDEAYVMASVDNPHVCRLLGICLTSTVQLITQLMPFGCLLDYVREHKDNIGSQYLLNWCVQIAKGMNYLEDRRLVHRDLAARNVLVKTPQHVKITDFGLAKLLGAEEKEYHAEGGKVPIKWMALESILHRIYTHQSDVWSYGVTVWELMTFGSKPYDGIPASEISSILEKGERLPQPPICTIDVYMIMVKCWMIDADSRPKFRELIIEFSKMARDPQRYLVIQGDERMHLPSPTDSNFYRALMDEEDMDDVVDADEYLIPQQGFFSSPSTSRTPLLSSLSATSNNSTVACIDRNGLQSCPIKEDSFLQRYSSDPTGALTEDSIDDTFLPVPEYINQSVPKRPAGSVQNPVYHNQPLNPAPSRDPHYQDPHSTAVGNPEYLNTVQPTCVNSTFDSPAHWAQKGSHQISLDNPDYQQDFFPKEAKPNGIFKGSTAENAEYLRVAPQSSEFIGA
compound,measurement,setting,value
Nc1cccc(-c2c(-c3ccccc3)oc3ncnc(Oc4ccc(NC(=O)C5(C(=O)Nc6ccc(F)cc6)CC5)cc4)c23)c1,inhibition,[1],71%
same,inhibition,[2],100%
same,inhibition,[3],0%
same,inhibition,[4],-9%
Cc1ccc(C(=O)Nc2ccc(Oc3cc4cnn(C)c4cc3-c3cn[nH]c3)c(F)c2)c(=O)n1-c1ccc(F)cc1 [MERESTINIB],IC50,[5],800 pM
CNc1cccc(-c2c(-c3cnn(C)c3)oc3ncnc(Oc4ccc(NC(=O)c5cccn(-c6ccc(F)cc6)c5=O)cc4)c23)c1,AUC/dose,[6],3330.5 ng.hr/ml per mg/kg
same,AUC/dose,[7],15.3 ng.hr/ml per mg/kg
Cn1cc(-c2oc3ncnc(Oc4ccc(NC(=O)c5cccn(-c6ccc(F)cc6)c5=O)cc4)c3c2-c2cccc(N)c2)cn1,AUC/dose,[8],3985.3 ng·h/mL
same,AUC/dose,[9],764 ng·h/mL
same,Activity,[10],Non-Toxic
same,Activity,[11],Non-Toxic
same,Activity,[12],Non-Toxic
O=C(Nc1ccc(F)cc1)C1(C(=O)Nc2ccc(Oc3ncnc4oc(-c5ccccc5)cc34)cc2)CC1,inhibition,[1],4%
same,inhibition,[2],53%
same,inhibition,[3],4%
same,inhibition,[4],1%
Cn1cc(-c2oc3ncnc(Oc4ccc(NC(=O)c5cccn(-c6ccc(F)cc6)c5=O)cc4)c3c2-c2cccc(CN)c2)cn1,AUC/dose,[6],483 ng.hr/ml per mg/kg
Nc1cccc(-c2c(-c3ccccc3)oc3ncnc(Oc4ccc(NC(=S)NC(=O)Cc5ccccc5)cc4)c23)c1,inhibition,[1],9%
same,inhibition,[2],95%
same,inhibition,[3],1%
same,inhibition,[4],-6%
Cn1cc(-c2oc3ncnc(Oc4ccc(NC(=O)c5cccn(-c6ccc(F)cc6)c5=O)cc4)c3c2-c2cccc(N3CCNCC3)c2)cn1,AUC/dose,[6],454.5 ng.hr/ml per mg/kg
same,AUC/dose,[7],2.6 ng.hr/ml per mg/kg
CCCCNc1ncc2c(-c3ccc(CN4CCN(C)CC4)cc3)cn([C@H]3CC[C@H](O)CC3)c2n1,inhibition in vivo at 25 mg/kg,MDA-MB-231 [13],15.9%
same,inhibition in vivo at 25 mg/kg,MDA-MB-231 [14],52.4%
O=C(Nc1ccc(F)cc1)C1(C(=O)Nc2ccc(Oc3ncnc4oc(-c5ccccc5)c(-c5ccccc5)c34)cc2)CC1,inhibition,[1],41%
same,inhibition,[2],98%
same,inhibition,[3],3%
same,inhibition,[4],2%
Nc1cccc(-c2c(-c3ccccc3)oc3ncnc(Nc4ccc(NC(=O)C5(C(=O)Nc6ccc(F)cc6)CC5)cc4)c23)c1,inhibition,[1],19%
same,inhibition,[2],92%
same,inhibition,[3],1%
same,inhibition,[4],-4%
CN(C)Cc1cccc(-c2c(-c3cnn(C)c3)oc3ncnc(Oc4ccc(NC(=O)c5cccn(-c6ccc(F)cc6)c5=O)cc4)c23)c1,Vdss,[15],52 L/kg
same,Activity,[11],Non-Toxic
same,Activity,[12],Non-Toxic
same,Activity,[16],Non-Toxic
same,Activity,[17],Non-Toxic
same,Activity,[18],Non-Toxic
same,Activity,[19],Non-Toxic
same,Activity,[20],Non-Toxic
same,Activity,[21],Toxic
COc1cc2nccc(Oc3ccc(NC(=O)c4cc5c(n(-c6ccccc6)c4=O)CCCC5=O)nc3)c2cc1OC [TAMNORZATINIB],Activity,[16],Non-Toxic
same,Activity,[17],Non-Toxic
same,Activity,[18],Non-Toxic
same,Activity,[19],Non-Toxic
same,Activity,[22],Toxic
CN1CCN(c2cccc(-c3c(-c4cnn(C)c4)oc4ncnc(Oc5ccc(NC(=O)c6cccn(-c7ccc(F)cc7)c6=O)cc5)c34)c2)CC1,AUC/dose,[6],221 ng.hr/ml per mg/kg
same,AUC/dose,[7],32.8 ng.hr/ml per mg/kg
Nc1nc(Nc2ccc3c(c2)CC[C@@H](N2CCCC2)CC3)nn1-c1cc2c(nn1)-c1ccccc1CCC2 [BEMCENTINIB],inhibition in vivo at 25 mg/kg,MDA-MB-231 [13],7.7%
same,inhibition in vivo at 25 mg/kg,MDA-MB-231 [23],52.4%
